Tests used:
[1] = tested on: SARS coronavirus Urbani; assay: Irreversible inhibition of SARS coronavirus Urbani 3CL protease (9985 to 10902) assessed as first order inhibition rate constant (Kobs/I ratio) using TAMRA-SITSAVLQSGFRKMK(DABCYL)-OH as substrate measured for 10 mins by FRET assay
Procedure, shortened: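 SARS CoV-1 3CL protease activity was monitored by a FRET read-out. Irreversible, time-dependent inactivation was expressed as kobs/I. Each value was calculated from at least eight data points, with at least two independent determinations.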

[2] = tested on: SARS-CoV; assay: Antiviral activity against SARS COV-1 infected in monkey vero 76 cells assessed as reduction in virus-induced cytopathic effect measured after 66 hrs by neutral red method or cell titer glo-based luminescence assay; assay type: functional, organism-based; settings: Severe acute respiratory syndrome-related coronavirus
[3] = Permeability of compound in human Caco-2 cells; assay type: ADME, cell-based
[4] = Reversible inhibition of SARS coronavirus Urbani 3CL protease(9985 to 10902) using TAMRA-SITSAVLQSGFRKMK(DABCYL)-OH as substrate measured for 10 mins by FRET assay
Procedure, shortened: (§1)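 SARS CoV-1 3CLpro FRET assay; each value calculated from at least eight data points, with at least two independent determinations.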

[5] = Irreversible inhibition of SARS coronavirus Urbani 3CL protease (9985 to 10902) using TAMRA-SITSAVLQSGFRKMK(DABCYL)-OH as substrate measured for 10 mins by FRET assay; procedure, shortened: as §1
[6] = tested on: SARS coronavirus Urbani; assay: Irreversible inhibition of SARS coronavirus Urbani 3CL protease (9985 to 10902) at 1 uM using TAMRA-SITSAVLQSGFRKMK(DABCYL)-OH as substrate measured for 10 mins by FRET assay relative to control
[7] = Metabolic stability in human plasma assessed as half-life at 1 uM incubated for 60 mins by LC/MS analysis; assay type: ADME, cell-free
[8] = Solubility of the compound in vehicle formulations; assay type: physicochemical
[9] = Glutathione reactivity in pH 7.8 Tris buffer assessed as half-life at 1 uM measured after 30 mins by LC/MS analysis; assay type: ADME

Structure (SMILES) | EC50 [2] [nM] | IC50 [4] [nM] | IC50 [5] [nM] | other results
CC(C)C[C@H](NC(=O)[C@H]1CCCO1)C(=O)N[C@@H](C[C@@H]1CCNC1=O)C(=O)COC(=O)c1c(Cl)cccc1Cl |  |  |  | K [1]: 5830 M⁻¹ s⁻¹
COc1cccc2[nH]c(C(=O)N[C@@H](Cc3ccccc3)C(=O)N[C@@H](C[C@@H]3CCNC3=O)C(=O)CO)cc12 | 47000 | 103 |  | permeability [3]: Impermeable
CC(C)(C)C[C@H](NC(=O)[C@H]1CCCO1)C(=O)N[C@@H](C[C@@H]1CCNC1=O)C(=O)CO | 33000 | 91 |  | 
COc1cccc2[nH]c(C(=O)N[C@@H](CC(C)C)C(=O)N[C@@H](C[C@@H]3CCNC3=O)C(=O)COC(=O)c3ccccc3C#N)cc12 |  |  | 17 | 
COCC(=O)[C@H](C[C@@H]1CCNC1=O)NC(=O)[C@H](CC(C)(C)C)NC(=O)c1cc2c(OC)cccc2[nH]1 | 32000 | 35 |  | 
CC(C)C[C@H](NC(=O)OC(C)(C)C)C(=O)N[C@@H](C[C@@H]1CCNC1=O)C(=O)COC(=O)c1c(Cl)cccc1Cl |  |  |  | inhibition [6]: 24%
CCCC[C@H](NC(=O)c1cc2c(OC)cccc2[nH]1)C(=O)N[C@@H](C[C@@H]1CCNC1=O)C(=O)CO | 10000 | 20 |  | permeability [3]: Impermeable
COc1cccc2[nH]c(C(=O)N[C@@H](CC(C)C)C(=O)N[C@@H](C[C@@H]3CCNC3=O)C(=O)COC(=O)C3CC3)cc12 |  |  | 182 | 
CC(C)C[C@H](NC(=O)c1nc2ccccc2[nH]1)C(=O)N[C@@H](C[C@@H]1CCNC1=O)C(=O)COC(=O)c1c(Cl)cccc1Cl |  |  |  | K [1]: 30300 M⁻¹ s⁻¹
CC(C)(C)C[C@H](NC(=O)c1cc2ccccc2[nH]1)C(=O)N[C@@H](C[C@@H]1CCNC1=O)C(=O)CO | 17000 | 20 |  | 
COc1cccc2[nH]c(C(=O)N[C@@H](CC(C)(C)C)C(=O)N[C@@H](C[C@@H]3CCNC3=O)C(=O)CO)cc12 | 10000 | 7 |  | permeability [3]: Impermeable
CCOCC(=O)[C@H](C[C@@H]1CCNC1=O)NC(=O)[C@H](CC(C)(C)C)NC(=O)c1cc2ccccc2[nH]1 | 20000 | 112 |  | 
COc1cccc2[nH]c(C(=O)N[C@@H](CC(C)C)C(=O)N[C@@H](C[C@@H]3CCNC3=O)C(=O)COC(=O)c3ccc(C#N)cc3)cc12 |  |  | 53 | 
COc1cccc2[nH]c(C(=O)N[C@@H](CC(C)C)C(=O)N[C@@H](C[C@@H]3CCNC3=O)C(=O)COC(=O)c3ccc(F)cc3)cc12 |  |  | 82 | 
COCC(=O)[C@H](C[C@@H]1CCNC1=O)NC(=O)[C@H](CC(C)C)NC(=O)c1cc2ccccc2[nH]1 | 45000 | 131 |  | 
COc1cccc2[nH]c(C(=O)N[C@@H](CC(C)C)C(=O)N[C@@H](C[C@@H]3CCNC3=O)C(=O)CCl)cc12 |  |  |  | K [1]: 283000 M⁻¹ s⁻¹
COc1cccc2[nH]c(C(=O)N[C@@H](CC(C)C)C(=O)N[C@@H](C[C@@H]3CCNC3=O)C(=O)COC(=O)c3c(F)cccc3F)cc12 |  |  |  | K [1]: 12800 M⁻¹ s⁻¹
COc1cccc2[nH]c(C(=O)N[C@@H](CCC(C)C)C(=O)N[C@@H](C[C@@H]3CCNC3=O)C(=O)CO)cc12 | 33000 | 34 |  | permeability [3]: Impermeable

Structure (SMILES) | EC50 [2] [nM] | IC50 [4] [nM] | IC50 [5] [nM] | other results
COCC(=O)[C@H](C[C@@H]1CCNC1=O)NC(=O)[C@H](CC(C)C)NC(=O)c1cc2c(OC)cccc2[nH]1 | 31000 | 53 |  | 
COc1cccc2[nH]c(C(=O)N[C@@H](CC(C)C)C(=O)N[C@@H](C[C@@H]3CCNC3=O)C(=O)COC(C)=O)cc12 |  |  | 220 | 
COc1cccc2[nH]c(C(=O)N[C@@H](CC(C)C)C(=O)N[C@@H](C[C@@H]3CCNC3=O)C(=O)COC(=O)c3ccccc3)cc12 |  |  | 86 | 
COCC(=O)[C@H](C[C@@H]1CCNC1=O)NC(=O)[C@H](CC(C)(C)C)NC(=O)[C@H]1CCCO1 | > 100000 | 1080 |  | 
COc1cccc2[nH]c(C(=O)N[C@@H](CC(C)C)C(=O)N[C@@H](C[C@@H]3CCNC3=O)C(=O)COC(=O)c3c(C)cccc3C)cc12 |  |  | 74 | 
CC(C)C[C@H](NC(=O)c1cc2ccccc2[nH]1)C(=O)N[C@@H](C[C@@H]1CCNC1=O)C(=O)CO | 20000 | 38 |  | 
COc1cccc2[nH]c(C(=O)N[C@@H](CC(C)C)C(=O)N[C@@H](C[C@@H]3CCNC3=O)C(=O)COC(=O)c3ccc(Cl)cc3O)cc12 |  |  |  | K [1]: 11500 M⁻¹ s⁻¹
COc1cccc2[nH]c(C(=O)N[C@@H](CC(C)C)C(=O)N[C@@H](C[C@@H]3CCNC3=O)C(=O)COC(=O)c3ccc(C)cc3)cc12 |  |  | 87 | 
COc1cccc2[nH]c(C(=O)N[C@@H](CC3CCCCC3)C(=O)N[C@@H](C[C@@H]3CCNC3=O)C(=O)CO)cc12 | 14000 | 44 |  | permeability [3]: Impermeable
COc1cccc2[nH]c(C(=O)N[C@@H](CC(C)C)C(=O)N[C@@H](C[C@@H]3CCNC3=O)C(=O)COC(=O)c3c(Cl)cccc3Cl)cc12 | 290 |  |  | half-life at 1 µM [7]: > 4 h; solubility [8]: Insoluble; K [1]: 63000 M⁻¹ s⁻¹; half-life at 1 µM [9]: > 1 h
COc1cccc2[nH]c(C(=O)N[C@@H](CC(C)C)C(=O)N[C@@H](C[C@@H]3CCNC3=O)C(=O)COC(=O)c3ccc(Cl)cc3)cc12 |  |  | 97 | 
COc1cccc2[nH]c(C(=O)N[C@@H](CC(C)C)C(=O)N[C@@H](C[C@@H]3CCNC3=O)C(=O)COC(=O)C(C)(C)C)cc12 |  |  | 230 | 
CC(=O)N[C@@H](CC(C)C)C(=O)N[C@@H](C[C@@H]1CCNC1=O)C(=O)COC(=O)c1c(Cl)cccc1Cl |  |  | 1030 | 
COc1cccc(OC)c1C(=O)OCC(=O)[C@H](C[C@@H]1CCNC1=O)NC(=O)[C@H](CC(C)C)NC(=O)c1cc2c(OC)cccc2[nH]1 |  |  | 205 | 
COc1cccc2[nH]c(C(=O)N[C@@H](CC(C)C)C(=O)N[C@@H](C[C@@H]3CCNC3=O)C(=O)COC(=O)c3ccc(C#N)cc3F)cc12 |  |  |  | K [1]: 13300 M⁻¹ s⁻¹
COc1ccc(C(=O)OCC(=O)[C@H](C[C@@H]2CCNC2=O)NC(=O)[C@H](CC(C)C)NC(=O)c2cc3c(OC)cccc3[nH]2)cc1 |  |  | 79 | 
COCC(=O)[C@H](C[C@@H]1CCNC1=O)NC(=O)[C@H](CC(C)(C)C)NC(=O)c1cc2ccccc2[nH]1 | 46000 | 105 |  | 
COc1cccc2[nH]c(C(=O)N(C)[C@@H](CC(C)C)C(=O)N[C@@H](C[C@@H]3CCNC3=O)C(=O)CO)cc12 | 19000 | 83 |  | permeability [3]: Impermeable

— ChEMBL document CHEMBL4699574, “Discovery of Ketone-Based Covalent Inhibitors of Coronavirus 3CL Proteases for the Potential Therapeutic Treatment of COVID-19” (J Med Chem, 2020)
